The source made the active and inactive calls. The rule behind the calls is not given here.
Columns and labels:
Assay type in all cases: functional, cell membranes
[1] = biological target: T1, P2Y purinoceptor 1 (Meleagris gallopavo, UniProt P49652); assay: In vitro antagonist activity at P2Y1 receptor in turkey erythrocyte membranes.
Method in brief: (§1)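 [3H]inositol-labeled turkey erythrocyte ghosts in pH 7.0 Hepes medium with 1 μM GTPγS were incubated 5 min at 30 °C with test nucleotide plus 10 nM 2-MeSADP. Total [3H]inositol phosphates were separated by anion-exchange. Maximal inhibition is 100 minus residual stimulation at the highest concentration; n = 3 unless stated. "No effect" means none at 100 μM.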

[2] = biological target: P2Y purinoceptor 1 (Meleagris gallopavo) (UniProt P49652); assay: Agonist activity for stimulation of PLC at P2Y purinoceptor 1 in the turkey erythrocyte membranes.
Chain of P2Y purinoceptor 1 (Meleagris gallopavo) (P49652 whole entry): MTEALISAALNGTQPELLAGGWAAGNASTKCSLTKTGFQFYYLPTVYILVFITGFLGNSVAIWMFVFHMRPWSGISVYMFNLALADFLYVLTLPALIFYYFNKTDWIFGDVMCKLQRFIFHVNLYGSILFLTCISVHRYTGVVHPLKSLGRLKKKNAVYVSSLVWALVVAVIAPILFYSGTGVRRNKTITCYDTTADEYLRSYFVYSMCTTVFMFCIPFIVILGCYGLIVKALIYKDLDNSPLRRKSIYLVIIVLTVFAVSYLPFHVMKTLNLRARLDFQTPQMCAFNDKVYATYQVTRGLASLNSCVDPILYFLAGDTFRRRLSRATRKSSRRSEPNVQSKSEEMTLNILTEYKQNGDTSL

[3] = biological target: P2Y purinoceptor 1 (Meleagris gallopavo) (UniProt P49652); assay: Antagonist activity for inhibition of PLC elicited by 10 nM 2-MeSADP at P2Y purinoceptor 1 in turkey erythrocyte membranes
Method in brief: as §1, with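 “anion-exchange. […]” for “anion-exchange.”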

[4] = biological target: T1, P2Y purinoceptor 1; assay: Concentration at which 50% of the maximal effect (stimulation of PLC at P2Y1 receptor in the turkey erythrocyte membranes) is reached
[5] = biological target: P2Y purinoceptor 1 (Meleagris gallopavo) (UniProt P49652); assay: Antagonist activity for inhibition of PLC elicited by 10 nM 2-MeSADP at P2Y purinoceptor 1 in the turkey erythrocyte membranes; No effect, low potency
Method in brief: as §1, with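 “anion-exchange. […]” for “anion-exchange.”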

[6] = biological target: T1, P2Y purinoceptor 1; assay: Concentration at which 50% of the maximal effect (stimulation of PLC at P2Y1 receptor in the turkey erythrocyte membranes) is reached; Low potency agonist
[7] = biological target: P2Y purinoceptor 1 (Meleagris gallopavo) (UniProt P49652); assay: Antagonist activity for inhibition of PLC elicited by 10 nM 2-MeSADP at P2Y purinoceptor 1 in the turkey erythrocyte membranes; No effect
Method in brief: as §1, with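 “anion-exchange. […]” for “anion-exchange.”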

[8] = biological target: P2Y purinoceptor 1 (Meleagris gallopavo) (UniProt P49652); assay: In vitro agonist activity at P2Y1 receptor in turkey erythrocyte membranes; No effect at 100 uM.

T1 sequence (P49652 whole entry): as above

SMILES	IC50 [1] [nM]	Increase [2] [%]	inhibition [3] [%]	EC50 [4] [nM]	inhibition [5]	EC50 [6]	inhibition [7]	Increase [8]
Nc1ncnc2c1ncn2[C@@H]1C[C@H](COP(=O)(O)O)[C@@H](OP(=O)(O)O)C1	2530	27	73	7210	–	–	–	–
[N-]=[N+]=N[C@H]1[C@@H](OP(=O)(O)O)[C@H](n2cnc3c(N)ncnc32)O[C@@H]1COP(=O)(O)OP(=O)(O)OP(=O)(O)O	–	49	–	–	inactive	Partial agonist	–	–
CCCSc1nc(NC)c2ncn([C@H]3C[C@H](OP(=O)(O)O)[C@@H](COP(=O)(O)O)O3)c2n1	449	7	94	–	–	–	–	–
Nc1ncnc2c1ncn2[C@H]1C[C@H](OP(=O)(O)O)[C@@H](COCP(=O)(O)O)O1	19600	22	78	27700	–	–	–	–
CNc1nc(SC)nc2c1ncn2[C@H]1C[C@H](OP(=O)(O)O)[C@@H](COP(=O)(O)O)O1	362	6	94	–	–	–	–	–
Nc1ncnc2c1ncn2[C@@H]1O[C@H](COP(=O)(O)O)[C@@H](OP(=O)(O)O)[C@H]1O	14900	44	56	2340	–	–	–	–
CCSc1nc(N)c2ncn([C@H]3C[C@H](OP(=O)(O)O)[C@@H](COP(=O)(O)O)O3)c2n1	4590	16	84	1980	–	–	–	–
Nc1ncnc2c1ncn2[C@H]1C[C@H](OP(=O)(O)O)[C@@H](COP(=O)(O)O)O1	–	12	87	–	–	–	–	–
O=c1ccn([C@H]2C[C@H](OP(=O)(O)O)[C@@H](COP(=O)(O)O)O2)c(=O)[nH]1	–	–	–	–	–	–	inactive	inactive
CCCSc1nc(N)c2ncn([C@H]3C[C@H](OP(=O)(O)O)[C@@H](COP(=O)(O)O)O3)c2n1	–	53	46	1710	–	–	–	–
Nc1nc2c(ncn2[C@H]2C[C@H](OP(=O)(O)O)[C@@H](COP(=O)(O)O)O2)c(=O)[nH]1	14900	–	93	–	–	–	–	inactive
CNc1nc(N)nc2c1ncn2[C@H]1C[C@H](OP(=O)(O)O)[C@@H](COP(=O)(O)O)O1	1850	4	96	–	–	–	–	–
CNc1ccnc2c1ncn2[C@H]1C[C@H](OP(=O)(O)O)[C@@H](COP(=O)(O)O)O1	904	–	96	–	–	–	–	inactive
Cc1cn([C@H]2C[C@H](OP(=O)(O)O)[C@@H](COP(=O)(O)O)O2)c(=O)[nH]c1=O	–	–	–	–	–	–	inactive	inactive
CONc1ncnc2c1ncn2[C@H]1C[C@H](OP(=O)(O)O)[C@@H](COP(=O)(O)O)O1	> 100000	–	–	–	inactive	–	–	inactive
Cc1nc2c(N)ncnc2n1[C@H]1C[C@H](OP(=O)(O)O)[C@@H](COP(=O)(O)O)O1	75100	–	53	–	–	–	–	inactive
O=c1[nH]c(=O)n([C@H]2C[C@H](OP(=O)(O)O)[C@@H](COP(=O)(O)O)O2)cc1F	–	–	–	–	–	–	inactive	inactive
Nc1ncnc2c1ncn2[C@H]1C[C@H](OP(=O)(O)O)[C@@H](COP(=O)(O)O)S1	–	56	38	12200	–	–	–	–
CNc1nc(I)nc2c1ncn2[C@H]1C[C@H](OP(=O)(O)O)[C@@H](COP(=O)(O)O)O1	891	13	87	4440	–	–	–	–

SMILES	IC50 [1] [nM]	Increase [2] [%]	inhibition [3] [%]	EC50 [4] [nM]	inhibition [5]	EC50 [6]	inhibition [7]	Increase [8]
CSc1nc(N)c2ncn([C@H]3C[C@H](OP(=O)(O)O)[C@@H](COP(=O)(O)O)O3)c2n1	1890	22	78	–	–	–	–	–
C=CCSc1nc(NC)c2ncn([C@H]3C[C@H](OP(=O)(O)O)[C@@H](COP(=O)(O)O)O3)c2n1	475	–	97	–	–	–	–	inactive
Nc1nc(Cl)nc2c1ncn2[C@H]1C[C@H](OP(=O)(O)O)[C@@H](COP(=O)(O)O)O1	–	19	80	–	–	–	–	–
CSc1nc2c(N)ncnc2n1[C@H]1C[C@H](OP(=O)(O)O)[C@@H](COP(=O)(O)O)O1	–	–	–	–	inactive	–	–	inactive
COP(=O)(O)OC[C@H]1O[C@@H](n2cnc3c(N)ncnc32)C[C@@H]1OP(=O)(O)OC	–	–	–	–	–	–	inactive	inactive
CNc1nc(Cl)nc2c1ncn2[C@H]1C[C@H](OP(=O)(O)O)[C@@H](COP(=O)(O)O)O1	206	–	95	–	–	–	–	inactive
Nc1ccn([C@H]2C[C@H](OP(=O)(O)O)[C@@H](COP(=O)(O)O)O2)c(=O)n1	–	–	–	–	–	–	inactive	inactive
COc1nc2c(N)ncnc2n1[C@H]1C[C@H](OP(=O)(O)O)[C@@H](COP(=O)(O)O)O1	–	–	–	–	–	–	inactive	inactive
Nc1ncnc2c1ncn2[C@H]1C[C@H](O)[C@@H](COP(=O)(O)O)[S+]1[O-] (stereo partly specified)	–	–	–	–	–	–	inactive	inactive
Nc1ncnc2c1ncn2[C@@H]1CO[C@H](COP(=O)(O)O)[C@@H](OP(=O)(O)O)C1	–	100	–	2990	–	–	inactive	–
CNc1ncnc2c1ncn2[C@H]1C[C@@H]2OP(=O)(O)OP(=O)(O)OC[C@H]2O1	–	–	–	–	inactive	–	–	inactive
CNc1nc(N)nc2c1ncn2[C@@H]1C[C@H](COP(=O)(O)O)[C@@H](OP(=O)(O)O)C1	5420	26	74	6490	–	–	–	–
[N-]=[N+]=N[C@H]1[C@@H](OP(=O)(O)O)[C@H](n2cnc3c(N)ncnc32)O[C@@H]1COP(=O)(O)O	–	46	–	–	–	Partial agonist	inactive	–
CCSc1nc(NC)c2ncn([C@H]3C[C@H](OP(=O)(O)O)[C@@H](COP(=O)(O)O)O3)c2n1	980	–	94	–	–	–	–	inactive
CCCCCCSc1nc(NC)c2ncn([C@H]3C[C@H](OP(=O)(O)O)[C@@H](COP(=O)(O)O)O3)c2n1	3370	–	100	–	–	–	–	inactive
CNc1nc2c(N)ncnc2n1[C@H]1C[C@H](OP(=O)(O)O)[C@@H](COP(=O)(O)O)O1	–	–	–	–	inactive	–	–	inactive
C=Cc1nc2c(N)ncnc2n1[C@H]1C[C@H](OP(=O)(O)O)[C@@H](COP(=O)(O)O)O1	30700	–	59	–	–	–	–	inactive
CNc1ncnc2c1ncn2[C@H]1C[C@@H]2OP(=O)(O)OP(=O)(O)OP(=O)(O)OP(=O)(O)OC[C@H]2O1	158	14	87	20	–	–	–	–

Reference: ChEMBL document CHEMBL1132720 (J Med Chem, 1999)
